Two compounds from ChEMBL document CHEMBL4190262, “Tuning of β-glucosidase and α-galactosidase inhibition by generation and in situ screening of a library of pyrrolidine-triazole hybrid molecules” (Eur J Med Chem, 2017) can be followed below.

The target of test [1] is Alpha-galactosidase (Coffea arabica) (UniProt Q42656). In words: Inhibition of coffee beans alpha-galactosidase at 50 uM using p-nitrophenyl glycopyranoside preincubated for 5 mins followed by substrate addition measured after 20 mins by visible absorption spectroscopic method relative to control. Summed up: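 Crude triazoles from in situ CuAAC (ascorbate/CuSO4, 24 h rt, water-diluted) were screened at 50 μM per well, assuming full conversion. Enzyme was coffee bean α-galactosidase at pH 6, 37 °C, with p-nitrophenyl glycoside substrate and 405 nm read-out. Blanks of CuSO4, ascorbate and each alkyne were run.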

Test [2] deals with T1, Alpha-mannosidase (Canavalia ensiformis) (UniProt C0HJB3).
T1 sequence (whole entry): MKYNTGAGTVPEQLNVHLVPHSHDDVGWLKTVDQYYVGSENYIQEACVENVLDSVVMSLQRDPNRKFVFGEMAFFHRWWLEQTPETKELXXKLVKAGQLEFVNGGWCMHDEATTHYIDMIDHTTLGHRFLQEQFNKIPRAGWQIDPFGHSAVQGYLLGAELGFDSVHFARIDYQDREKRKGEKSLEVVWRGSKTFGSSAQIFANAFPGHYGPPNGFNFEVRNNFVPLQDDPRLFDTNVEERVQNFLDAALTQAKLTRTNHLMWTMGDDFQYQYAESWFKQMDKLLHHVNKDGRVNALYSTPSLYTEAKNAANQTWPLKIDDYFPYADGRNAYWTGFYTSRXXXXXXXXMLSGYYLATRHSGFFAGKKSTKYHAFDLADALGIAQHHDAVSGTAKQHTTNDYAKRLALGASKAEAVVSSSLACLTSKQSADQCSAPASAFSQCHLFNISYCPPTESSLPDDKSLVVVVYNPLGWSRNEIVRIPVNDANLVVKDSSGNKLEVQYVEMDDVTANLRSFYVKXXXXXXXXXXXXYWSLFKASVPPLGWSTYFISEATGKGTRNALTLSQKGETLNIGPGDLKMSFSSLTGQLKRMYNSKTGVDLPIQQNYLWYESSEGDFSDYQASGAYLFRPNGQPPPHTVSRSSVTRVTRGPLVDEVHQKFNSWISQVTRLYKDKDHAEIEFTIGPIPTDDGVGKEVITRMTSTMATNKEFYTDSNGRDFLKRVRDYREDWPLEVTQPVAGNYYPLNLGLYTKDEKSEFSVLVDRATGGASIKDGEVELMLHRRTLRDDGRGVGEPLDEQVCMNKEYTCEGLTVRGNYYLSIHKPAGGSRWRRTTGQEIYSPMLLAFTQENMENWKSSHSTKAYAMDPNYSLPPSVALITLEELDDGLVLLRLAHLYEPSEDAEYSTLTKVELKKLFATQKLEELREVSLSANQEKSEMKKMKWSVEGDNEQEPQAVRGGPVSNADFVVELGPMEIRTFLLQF
In words: Inhibition of jack bean alpha-mannosidase at 1 mM using p-nitrophenyl glycopyranoside preincubated for 5 mins followed by substrate addition measured after 20 mins by visible absorption spectroscopic method relative to control. Summed up:
(§1)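 Test compound at 1 mM in well. Mix: 0.01–0.5 units/mL enzyme plus 10 mM p-nitrophenyl glycopyranoside (aqueous solution), buffered to the enzyme's optimal pH. Enzyme and inhibitor preincubated 5 min at rt. Substrate then added and incubated 20 min at 37 °C. Stopped with sodium borate (pH 9.8). p-Nitrophenolate read at 405 nm. Duplicates averaged.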

In test [3] the target is T2, Beta-galactosidase (Aspergillus oryzae) (UniProt B7VU80).
T2 sequence (whole entry): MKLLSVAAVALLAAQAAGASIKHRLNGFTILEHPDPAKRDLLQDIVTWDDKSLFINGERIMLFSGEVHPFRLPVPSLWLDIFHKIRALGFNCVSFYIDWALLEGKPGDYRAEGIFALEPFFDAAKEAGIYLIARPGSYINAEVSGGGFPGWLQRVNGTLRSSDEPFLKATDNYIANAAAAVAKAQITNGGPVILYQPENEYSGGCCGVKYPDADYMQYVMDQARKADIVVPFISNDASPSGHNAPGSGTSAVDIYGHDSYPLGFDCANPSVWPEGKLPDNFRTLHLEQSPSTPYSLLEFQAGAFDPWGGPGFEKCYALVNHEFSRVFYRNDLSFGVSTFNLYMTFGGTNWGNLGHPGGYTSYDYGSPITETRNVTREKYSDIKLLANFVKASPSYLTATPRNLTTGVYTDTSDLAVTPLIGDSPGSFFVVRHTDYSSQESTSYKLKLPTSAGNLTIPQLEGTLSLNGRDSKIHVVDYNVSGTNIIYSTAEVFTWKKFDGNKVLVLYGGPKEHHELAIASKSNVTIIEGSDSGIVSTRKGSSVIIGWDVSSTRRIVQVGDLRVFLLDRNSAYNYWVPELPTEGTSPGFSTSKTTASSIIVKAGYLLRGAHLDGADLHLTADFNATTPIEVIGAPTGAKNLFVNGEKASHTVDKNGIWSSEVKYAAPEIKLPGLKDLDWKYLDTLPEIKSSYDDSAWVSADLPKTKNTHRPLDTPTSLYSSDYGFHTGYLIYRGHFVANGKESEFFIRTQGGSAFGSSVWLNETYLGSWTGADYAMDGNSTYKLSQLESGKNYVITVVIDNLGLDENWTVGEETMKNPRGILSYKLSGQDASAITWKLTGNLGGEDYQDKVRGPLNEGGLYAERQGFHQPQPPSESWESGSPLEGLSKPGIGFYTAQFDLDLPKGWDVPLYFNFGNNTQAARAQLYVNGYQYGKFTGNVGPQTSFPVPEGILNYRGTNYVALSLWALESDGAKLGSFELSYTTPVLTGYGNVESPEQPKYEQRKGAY
In words: Inhibition of Aspergillus oryzae beta-galactosidase at 1 mM using p-nitrophenyl glycopyranoside preincubated for 5 mins followed by substrate addition measured after 20 mins by visible absorption spectroscopic method relative to control. The method in brief: as §1

Another test concerns Saccharomyces cerevisiae. In words: Inhibition of yeast alpha glucosidase at 1 mM using p-nitrophenyl glycopyranoside preincubated for 5 mins followed by substrate addition measured after 20 mins by visible absorption spectroscopic method relative to control. The method in brief: as §1
For a further test, the system named is Oryza sativa. In words: Inhibition of rice alpha-glucosidase at 1 mM using p-nitrophenyl glycopyranoside preincubated for 5 mins followed by substrate addition measured after 20 mins by visible absorption spectroscopic method relative to control. The method in brief:
as §1

The next test relates to Canavalia ensiformis. In words: Inhibition of jack bean beta-N-acetylglucosaminidase at 1 mM using p-nitrophenyl glycopyranoside preincubated for 5 mins followed by substrate addition measured after 20 mins by visible absorption spectroscopic method relative to control. The method in brief: as §1
The nature of test [4]: Inhibition of almond beta-glucosidase using p-nitrophenyl glycopyranoside preincubated for 5 mins followed by substrate addition measured after 20 mins by visible absorption spectroscopic method. More on the design: species or system Prunus dulcis. The method in brief: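 IC50 determined only for compounds giving ≥80% inhibition at 1 mM, read from plots of % inhibition versus inhibitor concentration. p-Nitrophenyl glycopyranoside substrate (10 mM solution) at the enzyme's optimal pH, with 0.01–0.5 units/mL enzyme. 5 min rt preincubation with enzyme, then 20 min at 37 °C. Borate stop (pH 9.8), absorbance at 405 nm. Duplicates averaged.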

The target in test [5] is Alpha-galactosidase (Coffea arabica) (UniProt Q42656). In words: Inhibition of coffee beans alpha-galactosidase at 1 mM using p-nitrophenyl glycopyranoside preincubated for 5 mins followed by substrate addition measured after 20 mins by visible absorption spectroscopic method relative to control. Summed up:
as §1

The term inhibition denotes how much of the control response was suppressed. As usually defined, the IC50 is the concentration that gives 50% inhibition. Lower therefore signals higher potency.

Activity calls are given as the source filed them. The rule behind the calls is not given here.

Alpha-galactosidase (Coffea arabica), sequence (Q42656 16-378 limits assumed): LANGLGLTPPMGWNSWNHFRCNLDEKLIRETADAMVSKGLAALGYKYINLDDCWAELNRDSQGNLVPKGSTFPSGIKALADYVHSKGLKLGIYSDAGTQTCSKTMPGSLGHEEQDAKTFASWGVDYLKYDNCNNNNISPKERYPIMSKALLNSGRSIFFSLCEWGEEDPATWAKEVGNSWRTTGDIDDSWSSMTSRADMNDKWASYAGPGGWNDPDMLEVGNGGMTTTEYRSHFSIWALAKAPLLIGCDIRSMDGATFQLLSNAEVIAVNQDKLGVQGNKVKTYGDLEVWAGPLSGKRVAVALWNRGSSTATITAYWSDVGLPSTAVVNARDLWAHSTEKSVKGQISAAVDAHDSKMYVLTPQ

Consider `O[C@@H]1[C@H](O)CN[C@@H]1Cn1cc(-c2ccccc2)nn1`, for which the inhibition amounted to 62% in test [1] and 41% in test [3]. The inhibition result (in test [2]; in the test on Saccharomyces cerevisiae; in the test with Oryza sativa; in the test with Canavalia ensiformis) was “inactive” throughout.

On to `O[C@@H]1[C@H](O)CN[C@H]1Cn1cc(-c2ccccc2)nn1`, for which the inhibition result (in test [2]; in test [3]; with Saccharomyces cerevisiae; with Oryza sativa; with Canavalia ensiformis) was “inactive” each time. Moreover, in test [4], the IC50 amounted to 8 µM. In test [5], the inhibition is < 50%.
